Published values from different studies.

| Compound | assay | test system | conditions | quantity | result |
| --- | --- | --- | --- | --- | --- |
| CC[C@H](C)[C@H](NC(=O)[C@H](CO)NC(=O)[C@H](CCCNC(=N)N)NC(C)=O)C(=O)N[C@H]1CSSC[C@@H](C(=O)N[C@H](C(N)=O)[C@@H](C)O)NC(=O)[C@H](CCCNC(=N)N)NC(=O)[C@H](Cc2c[nH]cn2)NC(=O)[C@H](C)NC(=O)CNC(=O)[C@H](Cc2c[nH]c3ccccc23)NC(=O)[C@H](CC(=O)O)NC(=O)[C@H](CCC(N)=O)NC(=O)[C@H](Cc2cn(C)c3ccccc23)NC(=O)[C@H](C(C)C)NC1=O | absorbance | water | – | thermodynamic solubility | > 500 µM |
| C[C@]12CCCN1CC1=NNC(=O)c3cc(F)cc4[nH]c2c1c34 | – | male Sprague-Dawley rat, brain | intravenous, 1 mg/kg | unbound tissue/plasma ratio | 0.134 |
| CC(C)S(=O)(=O)c1ccc(S(=O)(=O)N2CCC[C@@H](C(=O)N3CCC(F)(F)CC3)C2)cc1 | general toxicity | mouse | oral | MTD | 10 mg/kg |
| CC[C@H](C)[C@H](NC(=O)[C@H](Cc1ccccc1)NC(=O)[C@H](Cc1ccc(O)cc1)NC(=O)[C@@H]1CCCN1C(=O)[C@@H](N)Cc1ccc(O)cc1)C(=O)N1CCC[C@H]1C(=O)N[C@@H](CC(C)C)C(=O)NCC(=O)N[C@H](CCCCN)C(=O)NCC(=O)N[C@@H](CCC(=O)O)C(=O)N[C@H](C(=O)N[C@@H](CC(N)=O)C(=O)N[C@@H](CC(C)C)[C@@H](O)CC(=O)N[C@H](C(=O)N[C@@H](C)C(=O)N[C@@H](CCC(=O)O)C(=O)N1CCC[C@@H]1C(=O)N[C@@H](CCCCNC(=O)CCC(=O)O[C@H]1CC[C@@]2(C)C(=CC[C@H]3[C@@H]4CC[C@H]([C@H](C)CCCC(C)C)[C@@]4(C)CC[C@@H]32)C1)C(N)=O)C(C)C)C(C)C | – | aqueous buffer | pH 6.5 | thermodynamic solubility | 11 µg/mL |
| CC[C@@H]1CN(C(=O)NCC(F)(F)F)C[C@@H]1c1cnc2cnc3[nH]ccc3n12 | – | beagle dog, plasma | oral, 1 mg/kg, single dose | MRT(0-inf) | 11.6 h |
| O=C(NCCN1CCCC1)c1cc(-c2ccc(CN3CCOCC3)cc2)nc2ccc(F)cc12 | – | male beagle dog, blood | oral, 3 mg/kg | Tmax | 4 h |
| CC[C@H](C)[C@H](NC(=O)[C@H](Cc1ccccc1)NC(=O)[C@H](Cc1ccc(O)cc1)NC(=O)[C@@H]1CCCN1C(=O)[C@@H](N)Cc1ccc(O)cc1)C(=O)N[C@H](CCCCN)C(=O)N[C@@H](CC(C)C)C(=O)NCC(=O)N[C@H](CCCCN)C(=O)NCC(=O)N[C@@H](CCC(=O)O)C(=O)N[C@H](C(=O)N[C@@H](CC(N)=O)C(=O)N[C@@H](CC(C)C)[C@@H](O)CC(=O)N[C@H](C(=O)N[C@@H](C)C(=O)N[C@@H](CCC(=O)O)C(=O)N1CCC[C@@H]1C(=O)N[C@@H](CCCCNC(=O)CCC(=O)O[C@H]1CC[C@@]2(C)C(=CC[C@H]3[C@@H]4CC[C@H]([C@H](C)CCCC(C)C)[C@@]4(C)CC[C@@H]32)C1)C(N)=O)C(C)C)C(C)C | – | aqueous buffer | pH 6.5 | thermodynamic solubility | 55 µg/mL |
| CCn1c(=O)c(-c2cc(NC(=O)Nc3ccccc3)c(F)cc2Br)cc2cnc(NC)cc21 | – | beagle dog, plasma | oral, 5 mg/kg, single dose | Tmax | 2.25 h |
| CCCC(CCC)C(=O)OCC1(CO)C/C(=C\c2ccc(C(F)(F)F)cc2)C(=O)O1 (centres unmarked) | general toxicity | nude mouse | intraperitoneal | MTD | 12 mg/kg/day |
| C=C1C[C@H](O)[C@H](Br)C(C)(C)[C@@]12CCC(C)=C(Cl)C2 | general toxicity | female CD-1 mouse | intraperitoneal, single dose | MTD | 65 mg/kg |
| Cc1cc(Nc2ccc(S(F)(F)(F)(F)F)cc2)n2nc(C(C)(F)F)nc2n1 | general toxicity | mouse | oral, multiple doses | MTD | > 200 mg/kg |
| Cn1nc(C(F)(F)F)cc1-c1ccc(OCc2ccc(Cl)cc2)c(-c2cc(C(F)(F)F)cc(C(F)(F)F)c2)c1O | general toxicity | CD-1 mouse | oral | MTD | 240 mg/kg/day |
| CC[C@H](C)[C@H](NC(=O)[C@H](Cc1ccccc1)NC(=O)[C@H](Cc1ccc(O)cc1)NC(=O)[C@@H]1CCCN1C(=O)[C@@H](N)Cc1ccc(O)cc1)C(=O)N1CCC[C@H]1C(=O)N[C@@H](CC(C)C)C(=O)NCC(=O)NCC(=O)N[C@H](CCCCN)C(=O)N[C@@H](CCC(=O)O)C(=O)N[C@H](C(=O)N[C@@H](CC(N)=O)C(=O)N[C@@H](CC(C)C)[C@@H](O)CC(=O)N[C@H](C(=O)N[C@@H](C)C(=O)N[C@@H](CCC(=O)O)C(=O)N1CCC[C@@H]1C(=O)N[C@@H](CCCCNC(=O)CCC(=O)O[C@H]1CC[C@@]2(C)C(=CC[C@H]3[C@@H]4CC[C@H]([C@H](C)CCCC(C)C)[C@@]4(C)CC[C@@H]32)C1)C(N)=O)C(C)C)C(C)C | – | aqueous buffer | pH 6.5 | thermodynamic solubility | < 1 µg/mL |
| N#C[C@@]1(c2ccc3c(N)ncnn23)O[C@H](CO)[C@@H](O)[C@H]1O | – | dog, plasma | intravenous, 2 mg/kg | MRT(0-inf) | 3.93 h |
